Experiments:
Assay type in all cases: functional
HeLa = experiment: Cytotoxicity against human HeLa cells assessed as cell viability after 24 hrs by WST-1 assay; settings: read-out: LD50 (the source's name)
Summary of the method: (§1)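 Cells from ATCC grown in McCoy's 5A with 10% FBS, penicillin (100 units/mL) and streptomycin (100 μg/mL) at 37 °C, 5% CO2. Seeded at 1 × 10^4 cells per well with a range of compound concentrations for 24 h. Viability read by WST-1. LD50 values reported as mean ± SD (n = 5).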

MCF7 = experiment: Cytotoxicity against human MCF7 cells assessed as cell viability after 24 hrs by WST-1 assay; settings: MCF7, 24 h, read-out: LD50 (the source's name); summary of the method: as §1
Jurkat = experiment: Cytotoxicity against human Jurkat cells assessed as cell viability after 24 hrs by WST-1 assay; settings: read-out: LD50 (the source's name); summary of the method: as §1
MOLT-4 = experiment: Cytotoxicity against human MOLT4 cells assessed as cell viability after 24 hrs by WST-1 assay; settings: MOLT-4, 24 h, read-out: LD50 (the source's name); summary of the method: as §1
HCT-116 = experiment: Cytotoxicity against human HCT116 cells assessed as cell viability after 24 hrs by WST-1 assay; settings: HCT-116, 24 h, read-out: LD50 (the source's name); summary of the method: as §1
RAW264.7 = experiment: Cytotoxicity against mouse RAW264.7 cells assessed as cell viability after 24 hrs by WST-1 assay; settings: RAW264.7, 24 h, read-out: LD50 (the source's name); summary of the method: as §1

| SMILES | CC50 (HeLa) [µM] | CC50 (MCF7) [µM] | CC50 (Jurkat) [µM] | CC50 (MOLT-4) [µM] | CC50 (HCT-116) [µM] | CC50 (RAW264.7) [µM] |
| --- | --- | --- | --- | --- | --- | --- |
| CCCCC/C=C/c1c(O)ccc(O)c1CO | 24.6 | 14.8 | 3.1 | 3 | 5.8 | 5.6 |
| CCCCCCC(O)c1c(O)ccc(O)c1CO (stereo not drawn) | > 100 | > 100 | > 100 | > 100 | 69.7 | 55.4 |
| CCCCCCCc1c(O)ccc(O)c1CO | 77.6 | 93 | 8.2 | 5.9 | 61.8 | 20.1 |
| CCCCCCC(O)c1cccc(O)c1CO (stereo not drawn) | 64.2 | > 100 | 8.3 | 6.2 | 66 | 26.2 |
| CCCCC/C=C/C1=C(CO)C(=O)C[C@H](O)[C@@H]1O | > 100 | > 100 | > 100 | > 100 | > 100 | > 100 |
| CCCCC/C=C/C1=C(CO)C(=O)[C@H]2O[C@H]2[C@@H]1O | 77.8 | 75 | 20 | 11.2 | 6.4 | 6.5 |
| CCCCC/C=C/C1=C(CO)[C@H](O)[C@H]2O[C@H]2[C@@H]1O | > 100 | > 100 | > 100 | > 100 | > 100 | > 100 |
| Nc1ccn([C@@H]2O[C@H](CO)[C@@H](O)C2(F)F)c(=O)n1 [GEMCITABINE] | 0.023 | 0.004 | 0.012 | 0.008 | 0.005 | 0.005 |

Reference: ChEMBL document CHEMBL3286175, “Cytotoxic alkylated hydroquinone, phenol, and cyclohexenone derivatives from Aspergillus violaceofuscus Gasperini” (2014)
